ChEMBL document CHEMBL1134517, “Amphiphilic anionic analogues of galactosylceramide: synthesis, anti-HIV-1 activity, and gp120 binding” (J Med Chem, 2001)

Columns and labels:
Conditions in all cases: Homo sapiens
CEM-SS [1] = experiment: Cytotoxicity was evaluated in vitro on CEM-SS cells; format: functional
MT4 [2] = experiment: Anti-HIV-1 activity evaluated in vitro on MT-4 cells; format: functional, cell-based
In short: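 MT4 cells (RPMI, 10% fetal calf serum) infected with HIV-1 IIIB at a dose killing 90% of cells by day 5. Compounds in DPBS added after viral adsorption. Protection from the viral cytopathic effect read by MTT viability assay. IC50 derived from curves of protection percentage against drug concentration.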

MT4 [3] = experiment: Cytotoxicity was evaluated in vitro on MT-4 cells; format: functional
In short: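 Uninfected MT4 cells incubated 5 days at 37 °C with various concentrations of galactolipid in DPBS. Proliferation and viability read by colorimetric MTT assay.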

CEM-SS [4] = experiment: Anti-HIV-1 activity evaluated in vitro on CEM-SS cells; format: functional, cell-based
In short: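 CEM-SS cells (RPMI, 10% fetal calf serum) infected with HIV-1 LAI grown in CEM-SS cells. Galactolipids in DPBS (or as phospholipid/cholesterol liposomes) added after viral adsorption. After 5 days, reverse transcriptase activity in supernatant measured, and inhibition calculated against untreated infected cells. IC50 taken from median-effect plot of dose-effect data. Triplicate per concentration, experiment repeated twice.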

SMILES | CC50 (CEM-SS [1]) | IC50 (MT4 [2]) | CC50 (MT4 [3]) | IC50 (CEM-SS [4])
CCCCCCCCCCCCCC(=O)NC(CO[C@@H]1O[C@H](CO)[C@H](O)[C@H](O)[C@H]1O)C(=O)NCCO (stereo not given in full) | > 100 µM | > 100 µM | > 100 µM | > 100 µM
O=C(O)CCCCCCCCCCC(=O)N(CCCCCCCC(F)(F)C(F)(F)C(F)(F)C(F)(F)C(F)(F)C(F)(F)C(F)(F)C(F)(F)F)CCO[C@@H]1O[C@H](CO)[C@H](O)[C@H](O)[C@H]1O | > 18 µM | > 18 µM | > 18 µM | > 18 µM
CCCCCCCCCCCCCCNC(=O)C(CO[C@@H]1O[C@H](CO)[C@H](O)[C@H](O)[C@H]1O)NP(=O)(O)OC (stereo not given in full) | > 100 µM | > 100 µM | > 100 µM | > 100 µM
CCCCCCCCCCCCCCNC(=O)C(CO[C@@H]1O[C@H](CO)[C@H](O)[C@H](O)[C@H]1O)NC(=O)CCC(=O)NCCS(=O)(=O)O (stereo not given in full) | > 100 µM | > 100 µM | > 100 µM | 50 µM
CCCCCCCCCCCCCCNC(=O)C(N)CO[C@@H]1O[C@H](CO)[C@H](O)[C@H](O)[C@H]1O (stereo not given in full) | – | – | – | 60 µM
CCCCCCCCCCCCCC(=O)NC(CO[C@@H]1O[C@H](CO)[C@H](O)[C@H](O)[C@H]1O)C(=O)NCCOS(=O)(=O)O (stereo not given in full) | > 100 µM | 20 µM | > 100 µM | 10 µM
O=C(O)CCCCCCCCCCCNC(=O)C(CO[C@@H]1O[C@H](CO)[C@H](O)[C@H](O)[C@H]1O)NC(=O)CCC(=O)O (stereo not given in full) | > 100 µM | > 100 µM | > 100 µM | > 100 µM
CCCCCCCCCCCCCCNC(=O)C(CO[C@@H]1O[C@H](CO)[C@H](O)[C@H](O)[C@H]1O)NC(=O)CCC(=O)O (stereo not given in full) | > 100 µM | > 100 µM | > 100 µM | > 100 µM
CCCCCCCCCCCCCCNC(=O)C(CO[C@@H]1O[C@H](CO)[C@H](O)[C@H](O)[C@H]1O)NC(=O)CCCCCCCCCCC(=O)O (stereo not given in full) | > 100 µM | > 100 µM | > 100 µM | > 100 µM
CCCCCCCCCCCCCC(=O)NC(CO[C@@H]1O[C@H](CO)[C@H](O)[C@H](O)[C@H]1O)C(=O)O (stereo not given in full) | > 100 µM | > 100 µM | > 100 µM | 20 µM
NC(CO[C@@H]1O[C@H](CO)[C@H](O)[C@H](O)[C@H]1O)C(=O)NCCCCCCCCCCCC(=O)O (stereo not given in full) | > 100 µM | > 100 µM | > 100 µM | > 100 µM
NC(CO[C@@H]1O[C@H](CO)[C@H](O)[C@H](O)[C@H]1O)C(=O)NCCCCCCCCCCCC(F)(F)C(F)(F)C(F)(F)C(F)(F)C(F)(F)C(F)(F)F (stereo not given in full) | – | – | – | 40 µM
CCCCCCCCCCCCCC(=O)NCC(NC(=O)CCCCCCCCCCCCC)C(=O)NCCN(CCNC(=O)C(O)C(O)C(O[C@@H]1O[C@H](CO)[C@H](O)[C@H](O)C1O)C(O)CO)CCNC(=O)C(O)C(O)C(O[C@@H]1O[C@H](CO)[C@H](O)[C@H](O)[C@H]1O)C(O)CO (stereo not given in full) | 44 µM | 33 µM | 38 µM | 32 µM
CCCCCCCCCCCCCC(=O)NCC(NC(=O)CCCCCCCCCCCCC)C(=O)NCCNC(=O)C(O)C(O)C(O[C@@H]1O[C@H](CO)[C@H](O)[C@H](O)[C@H]1O)C(O)CO (stereo not given in full) | > 100 µM | > 100 µM | > 100 µM | > 100 µM
